Results taken from ChEMBL document CHEMBL1145089, “Development of water-soluble prodrugs of the HIV-1 protease inhibitor KNI-727: importance of the conversion time for higher gastrointestinal absorption of prodrugs based on spontaneous chemical cleavage” (J Med Chem, 2003).

Columns and labels:
[1] = In vitro half life at pH 7.4 and 37 degrees C; format: ADME; conditions: buffer
Procedure, shortened: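 Prodrug, added as 0.5 mM DMSO stock (10 μL into 1 mL), incubated in PBS pH 7.4 at 37 °C. Release of parent drug followed by RP-HPLC. t1/2 is the time to 50% release of parent drug. Means ± SEM of three experiments.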

[2] = C max was determined; format: ADME, organism-based; conditions: in vivo
Procedure, shortened: (§1)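 Male Sprague–Dawley rats (240–300 g, n = 5 or 3), fasted overnight, given the agent intraduodenally via duodenal cannula at a dose equivalent to 10 mg/kg parent drug, in 50% PEG (8000) or saline, 1 mL/kg. Arterial blood taken at 5 min–8 h. Plasma was ethyl acetate extracted and the parent drug quantified by RP-HPLC (UV 202 nm). Cmax/Tmax from mean profiles; AUC0–8 by linear trapezoidal rule.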

[3] = Area under curve (AUC) was determined; format: ADME; design: concentration or dose not given beside the values; procedure, shortened: as §1
[4] = Bioavailability; format: ADME, organism-based; conditions: eutheria, in vivo
Procedure, shortened: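 Rat intraduodenal dosing (dose equivalent to 10 mg/kg parent drug, 50% PEG or saline, 1 mL/kg). Plasma parent drug measured by RP-HPLC over 8 h. Bioavailability is the ratio of mean AUC0–8 (×10) against intravenous parent drug at 1 mg/kg in ethanol cosolvent via femoral vein (n = 2).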

[5] = T max was determined; format: ADME; procedure, shortened: as §1

| Structure (SMILES) | half-life [1] [min] | Cmax [2] [ng/mL] | AUC [3] [ng·h/mL] | bioavailability [4] [%] | Tmax [5] [min] |
| --- | --- | --- | --- | --- | --- |
| Cc1cccc(C)c1OCC(=O)N[C@@H](Cc1ccccc1)[C@H](O)C(=O)N1CSC(C)(C)[C@H]1C(=O)NC(C)(C)C | – | 1230 | 3580 | 15.8 | 5 |
| Cc1cccc(C)c1OCC(=O)N[C@@H](Cc1ccccc1)[C@H](OC(=O)CCC(=O)NCCCN1CCOCC1)C(=O)N1CSC(C)(C)[C@H]1C(=O)NC(C)(C)C.Cl | 79.5 | 410 | 1570 | 6.9 | 30 |
| Cc1cccc(C)c1OCC(=O)N[C@@H](Cc1ccccc1)[C@H](OC(=O)CCC(=O)NCCN1CCOCC1)C(=O)N1CSC(C)(C)[C@H]1C(=O)NC(C)(C)C.Cl | 40.3 | 1890 | 5250 | 23.1 | 30 |
| Cc1cccc(C)c1OCC(=O)N[C@@H](Cc1ccccc1)[C@H](OC(=O)CCC(=O)NCCN1CCCCC1)C(=O)N1CSC(C)(C)[C@H]1C(=O)NC(C)(C)C.Cl | 3.6 | – | – | – | – |
| Cc1cccc(C)c1OCC(=O)N[C@@H](Cc1ccccc1)[C@H](OC(=O)CCCC(=O)NCCN1CCOCC1)C(=O)N1CSC(C)(C)[C@H]1C(=O)NC(C)(C)C.Cl | 2060 | 480 | 1230 | 5.4 | 30 |
| Cc1cccc(C)c1OCC(=O)N[C@@H](Cc1ccccc1)[C@H](OC(=O)CCC(=O)NCCN1CCCC1)C(=O)N1CSC(C)(C)[C@H]1C(=O)NC(C)(C)C.Cl | 7.9 | 840 | 3650 | 16.1 | 15 |

Continued, values first:

| half-life [1] [min] | Cmax [2] [ng/mL] | AUC [3] [ng·h/mL] | bioavailability [4] [%] | Tmax [5] [min] | Structure (SMILES) |
| --- | --- | --- | --- | --- | --- |
| 922 | – | – | – | – | CCCNC(=O)CCC(=O)O[C@H](C(=O)N1CSC(C)(C)[C@H]1C(=O)NC(C)(C)C)[C@H](Cc1ccccc1)NC(=O)COc1c(C)cccc1C |
| 1240 | 460 | 2130 | 9.4 | 60 | Cc1cccc(C)c1OCC(=O)N[C@@H](Cc1ccccc1)[C@H](OC(=O)CCCC(=O)NCCN)C(=O)N1CSC(C)(C)[C@H]1C(=O)NC(C)(C)C.Cl |
| 12.7 | 650 | 3980 | 17.5 | 240 | Cc1cccc(C)c1OCC(=O)N[C@@H](Cc1ccccc1)[C@H](OC(=O)CCC(=O)NCCN)C(=O)N1CSC(C)(C)[C@H]1C(=O)NC(C)(C)C.Cl |
| 48.5 | – | – | – | – | Cc1cccc(C)c1OCC(=O)N[C@@H](Cc1ccccc1)[C@H](OC(=O)CCC(=O)NCc1ccccn1)C(=O)N1CSC(C)(C)[C@H]1C(=O)NC(C)(C)C.Cl |
| 35.4 | 1370 | 6000 | 26.4 | 30 | Cc1cccc(C)c1OCC(=O)N[C@@H](Cc1ccccc1)[C@H](OC(=O)CCC(=O)NCc1cccnc1)C(=O)N1CSC(C)(C)[C@H]1C(=O)NC(C)(C)C.Cl |
| 34.9 | 1620 | 6570 | 29 | 30 | Cc1cccc(C)c1OCC(=O)N[C@@H](Cc1ccccc1)[C@H](OC(=O)CCC(=O)NCc1ccncc1)C(=O)N1CSC(C)(C)[C@H]1C(=O)NC(C)(C)C.Cl |
